Reference: ChEMBL document CHEMBL1134416, “Statistical molecular design, parallel synthesis, and biological evaluation of a library of thrombin inhibitors” (J Med Chem, 2001)

Legend:
[1] = Estimation of membrane permeability by migration behavior in micellar media; assay type: ADME
In short: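 Capillary electrophoresis in MEKC mode on untreated fused-silica capillaries (50 µm i.d., 26.5 cm effective length), 300 V/cm, capillary at 37.0 ± 0.1 °C for log k′. Micellar electrolyte: 100 mM sodium cholate in sodium phosphate buffer pH 7.4, I = 0.05. Rinses with 0.1 M NaOH, water, then electrolyte before each run. Hydrodynamic injection at 20 mbar for 5 s. Read-out: log k′.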

[2] = Estimation of membrane permeability; assay type: ADME
Serine protease 1 = target: T1, Serine protease 1 (Bos taurus, UniProt P00760); experiment: Inhibitory activity against bovine Trypsin
T1 sequence (P00760 whole entry): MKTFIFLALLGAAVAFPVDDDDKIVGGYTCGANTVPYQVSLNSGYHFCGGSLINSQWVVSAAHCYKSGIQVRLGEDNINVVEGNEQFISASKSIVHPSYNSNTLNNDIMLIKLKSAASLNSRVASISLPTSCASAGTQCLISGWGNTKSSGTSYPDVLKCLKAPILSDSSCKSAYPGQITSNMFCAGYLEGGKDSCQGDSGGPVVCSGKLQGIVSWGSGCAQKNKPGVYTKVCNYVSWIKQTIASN
In short: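 Bovine trypsin at 0.25 mg/L final in 0.05 mol/L Tris-HCl pH 8.2 (20 °C) with 20 mM CaCl₂. Inhibitor at seven assay levels of […], preincubated 5 min with enzyme at 37 °C. S-2222 chromogenic substrate at assay levels of 15, 25 and 50 µM. A405 read every 10 s for 110 s. Ki obtained by linear regression.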

Prothrombin = Prothrombin (Homo sapiens, UniProt P00734); experiment: Inhibitory activity against thrombin

SMILES	CE logK' [1]	pKa [2]	Ki (Serine protease 1) [nM]	IC50 (Prothrombin) [nM]
CCc1cc(OCCc2ccccc2)cc(OS(=O)(=O)c2cc(Cl)ccc2Cl)c1	1.85	–	–	–
CCc1cc(OCCc2cccc(O)c2)cc(OS(=O)(=O)c2ccccc2)c1	1.42	–	–	–
CCc1cc(OCCc2cccc(O)c2)cc(OS(=O)(=O)c2cc(C)ccc2OC)c1	1.3	–	–	–
Cc1cc(OCCc2ccccc2)cc(OS(=O)(=O)c2ccccc2)c1	1.51	–	–	–
COc1c(Cl)cc(Cl)cc1S(=O)(=O)Oc1cc(C)cc(OCCc2cccc(O)c2)c1	1.57	–	–	–
CCc1cc(OCCc2ccc(C(=N)N)cc2)cc(OS(=O)(=O)c2ccccc2)c1	0.88	10.9	–	25.1
COc1c(Cl)cc(Cl)cc1S(=O)(=O)Oc1cccc(OCCc2ccc(C(=N)N)cc2)c1	0.96	10.5	263	56.2
COc1ccc(C)cc1S(=O)(=O)Oc1cccc(OCCc2ccccc2)c1	1.4	–	–	–
Cc1cccc(S(=O)(=O)Oc2cccc(OCCc3ccc(CN)cc3)c2)c1	0.89	9.4	–	58900
COc1ccc(C)cc1S(=O)(=O)Oc1cccc(OCCc2ccc(C(=N)N)c(O)c2)c1	1.08	6.2	28200	575

Results, then the compound that gave them:

CE logK' [1]	pKa [2]	Ki (Serine protease 1) [nM]	IC50 (Prothrombin) [nM]	SMILES
1.16	6.3	32400	135	Cc1cc(OCCc2ccc(C(=N)N)c(O)c2)cc(OS(=O)(=O)c2cccc(C)c2)c1
0.98	8.6	–	933	Cc1cc(OCCc2ccc(CN)c(O)c2)cc(OS(=O)(=O)c2cc(Cl)ccc2Cl)c1
1.41	–	–	–	O=S(=O)(Oc1cccc(OCCc2cccc(O)c2)c1)c1cccc(Cl)c1Cl
1.08	8.3	–	11200	CCc1cc(OCCc2ccc(CN)c(O)c2)cc(OS(=O)(=O)c2cccc(Cl)c2Cl)c1
1.27	6.3	–	–	CCc1cc(OCCc2ccc(C(=N)N)c(O)c2)cc(OS(=O)(=O)c2cc(Cl)cc(Cl)c2OC)c1
0.87	9.3	6170	–	CCc1cc(OCCc2ccc(CN)cc2)cc(OS(=O)(=O)c2cc(C)ccc2OC)c1
0.85	8.3	–	10700	NCc1ccc(CCOc2cccc(OS(=O)(=O)c3ccccc3)c2)cc1O
0.97	9	–	1230	Cc1cc(OCCc2ccc(CN)cc2)cc(OS(=O)(=O)c2cccc(Cl)c2Cl)c1
